Measured values pooled from the literature.
Lines come from different studies, so protocols differ.
Method: competition with immobilised ligand
RPS6KA1 C-terminal kinase domain: Ribosomal protein S6 kinase alpha-1, C-terminal kinase domain (RPS6KA1, Homo sapiens, UniProt Q15418)
RPS6KA1 N-terminal kinase domain: Ribosomal protein S6 kinase alpha-1, N-terminal kinase domain (RPS6KA1, Homo sapiens, UniProt Q15418)

O=C(NCCCN1CCOCC1)c1ccc(Nc2nccc(-c3cc4ccccc4s3)n2)cc1 — remaining binding (RPS6KA1 C-terminal kinase domain; binding; 1 µM): 54%
c1cncc(-c2cccc(Nc3nccc(NC4CCCCC4)n3)c2)c1 — remaining binding (RPS6KA1 N-terminal kinase domain; binding; 10 µM): 9.9%
C[C@@H](c1ccc(-n2cnc3c(N)ncnc32)cc1)N1CCc2nn(C)c(Cc3ccccc3)c2C1=O — remaining binding (RPS6KA1 C-terminal kinase domain; binding; 0.1 µM): 100%
CCN1CCN(Cc2ccc(C(=O)Nc3ccc(C)c(Oc4ccc5c(c4)CC(=O)N5)c3)cc2C(F)(F)F)CC1 — remaining binding (RPS6KA1 N-terminal kinase domain; binding; 1 µM): 91%
C[C@H]1CCN(c2nccc(-c3cnn4ncccc34)n2)C1 — remaining binding (RPS6KA1 N-terminal kinase domain; binding; 1 µM): 94%
FC(F)(F)Oc1cccc(-c2cnc3ccc(-c4ccncc4)nn23)c1 — remaining binding (RPS6KA1 N-terminal kinase domain; binding; 5 µM): 63%
CNC(=O)[C@@H]1CC[C@@H](n2c(-c3ccc4cnccc4c3)nc3ccc(C(=O)NCc4cccc(C(N)=O)c4)cc32)C1 — remaining binding (RPS6KA1 C-terminal kinase domain; binding; 1 µM): 100%
O=C(c1ccc(Nc2ncc(Cl)c(-c3ccc(Cl)s3)n2)cc1)N1CCC(N2CCCC2)CC1 — remaining binding (RPS6KA1 C-terminal kinase domain; binding; 1 µM): 72%
O=C(Nc1c[nH]nc1C(=O)NC1CCNCC1)c1cc(F)cc(F)c1 — remaining binding (RPS6KA1 N-terminal kinase domain; binding; 1 µM): 100%
C=CC(=O)N1CCC(C(=O)NCC(=O)N2CCN(c3nc(-c4cnc(N)nc4C(F)F)nc(N4CCOCC4)n3)CC2)CC1 — remaining binding (RPS6KA1 N-terminal kinase domain; binding; 1 µM): 100%
O=C(NCCCN1CCOCC1)c1ccc(Nc2ncc(Cl)c(-c3ccc(Cl)s3)n2)cc1 — remaining binding (RPS6KA1 N-terminal kinase domain; binding; 1 µM): 55%
O=C(NCC1CCOCC1)c1n[nH]cc1NC(=O)c1c(F)cccc1F — remaining binding (RPS6KA1 N-terminal kinase domain; binding; 1 µM): 93%
Cc1cnc(Nc2ccc(C(=O)N3CCC(N4CCCC4)CC3)cc2)nc1-c1cc2ccccc2s1 — remaining binding (RPS6KA1 C-terminal kinase domain; binding; 1 µM): 74%
COc1ccnn2ncc(-c3ccnc(N(C)C)n3)c12 — remaining binding (RPS6KA1 N-terminal kinase domain; binding; 1 µM): 100%
Nc1ncc2c(n1)-c1c([nH]c3ccc(C#CC4CC4)cc13)CCCC2 — remaining binding (RPS6KA1 C-terminal kinase domain; binding; 1 µM): 86%
COc1cnc(Nc2cccc(S(N)(=O)=O)c2)nc1N1CCN(c2ccccc2)C(=O)C1 — remaining binding (RPS6KA1 C-terminal kinase domain; binding; 1 µM): 92%
O=C(NCc1ncc(C(F)(F)F)cc1Cl)c1ccc2c(c1)C1(CCS(=O)(=O)CC1)[C@H](C1CC1)N2S(=O)(=O)c1ccc(F)cc1 — remaining binding (RPS6KA1 N-terminal kinase domain; cell-free assay; 1 µM): 100%
N[C@@H]1CCN(c2nccc(-c3cnn4ncccc34)n2)C1 — remaining binding (RPS6KA1 N-terminal kinase domain; binding; 1 µM): 100%
C[C@@H]1CN(c2cc(-c3n[nH]c4ccc(OC5(C)CC5)cc34)ncn2)C[C@H](C)O1 — remaining binding (RPS6KA1 N-terminal kinase domain; cell-free assay; 0.1 µM): 97%
CN(C)c1nccc(-c2cnn3ncccc23)n1 — remaining binding (RPS6KA1 C-terminal kinase domain; binding; 1 µM): 100%
CS(=O)(=O)NCC[C@H](NC(=O)c1cncc2c1cnn2-c1ccc(F)cc1)c1ccnc(S(C)(=O)=O)c1 — remaining binding (RPS6KA1 N-terminal kinase domain; cell-free assay; 1 µM): 100%
COc1ncc2cc3ccccc3nc2c1C#N — remaining binding (RPS6KA1 N-terminal kinase domain; cell-free assay; 5 µM): 91%
CO[C@@H](C)c1c(Nc2ccc([C@H](N(C)C(=O)C3CCS(=O)(=O)CC3)C(F)(F)F)cc2)cnc2cc(Cl)nn12 — remaining binding (RPS6KA1 C-terminal kinase domain; cell-free assay; 1 µM): 91%
CN(c1nccc(-c2cnn3ncccc23)n1)C1CC1 — remaining binding (RPS6KA1 C-terminal kinase domain; binding; 1 µM): 100%
O=C(NCCCC1CCCCC1)c1ccc(CNC(=O)c2cnn(-c3ccccc3)c2C(F)(F)F)cc1 — remaining binding (RPS6KA1 N-terminal kinase domain; cell-free assay; 0.1 µM): 100%
CN(CCCC(F)(F)F)c1nccc(-c2cnn3ncccc23)n1 — remaining binding (RPS6KA1 C-terminal kinase domain; binding; 1 µM): 100%
CC(=O)c1c(NS(C)(=O)=O)c2cc(-c3ccc(Cl)cc3)c(-c3ccc(Cl)cc3Cl)nc2n(C)c1=O — remaining binding (RPS6KA1 C-terminal kinase domain; cell-free assay; 1 µM): 88%
O=C(c1ccc(Nc2ncc(Cl)c(-c3cc4ccccc4s3)n2)cc1)N1CCC(N2CCCC2)CC1 — remaining binding (RPS6KA1 C-terminal kinase domain; binding; 1 µM): 82%
CCC(=N\O)/C(C)=C/c1ccc(F)cc1 — remaining binding (RPS6KA1 N-terminal kinase domain; cell-free assay; 1 µM): 100%
COc1cnc(Nc2cccc(S(N)(=O)=O)c2)nc1N1CCN(c2ccccc2)CC1 — remaining binding (RPS6KA1 N-terminal kinase domain; binding; 1 µM): 100%
O=C(c1ccc(Nc2nccc(-c3cc4ccccc4s3)n2)cc1)N1CCC(N2CCCC2)CC1 — remaining binding (RPS6KA1 N-terminal kinase domain; binding; 1 µM): 100%
COc1cc(-c2cn(C3CCc4c(F)cccc4N(CC(F)(F)F)C3=O)nn2)ccc1-n1cnc(C)c1 (centres unmarked) — remaining binding (RPS6KA1 C-terminal kinase domain; cell-free assay; 1 µM): 100%
